Experimental data: PubChem BioAssay AID602423 (Sanford-Burnham Center for Chemical Genomics, 2012)
Calls of active or inactive are those of the source.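 How the source made its calls: active means IC50 at or below 20 µM; inactive means the rest.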

Biological target: glucose-6-phosphate dehydrogenase-6-phosphogluconolactonase (PfGluPho), Plasmodium falciparum 3D7
Assay: inhibition of P. falciparum G6PD-lactonase – biochemical, fluorescence intensity, dose response, set 4, SAR follow-up (AID 602423)
Settings: recombinant PfGluPho, resazurin-diaphorase NADPH fluorescence
How it was run: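 Material: PfGluPho, the glucose-6-phosphate dehydrogenase of Plasmodium falciparum | Medium: Tris pH 7.5, MgCl2, BSA, Tween 20 | Also added: G6P 20 µM, NADP 3 µM | Incubation: Enzyme reaction 2 h at room temperature in darkness | Technique: Coupled fluorescence, Ex 530/Em 590 nm | Benchmarks: Low control wells lacking glucose-6-phosphate substrate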

| IC50 | Compound |
| --- | --- |
| inactive | CCCN1CCC(NC(=O)c2ccc3c(c2)NC(=O)c2ccccc2S3)C1 (configuration not stated) |
| 19.9 µM | CCCCN1CCCC1CNC(=O)c1ccc2c(c1)NC(=O)c1ccccc1S2 (configuration not stated) |
| inactive | O=C(NCC1CCCCN1)c1ccc2c(c1)NC(=O)c1ccccc1S2 (configuration not stated) |
| inactive | CCN1CCC[C@@H]1CNC(=O)c1ccc2c(c1)NC(=O)c1cc(F)ccc1S2 |
| 0.187 µM | CCN1CCC[C@@H]1CNC(=O)c1ccc2c(c1)NC(=O)c1cccc(C)c1S2 |
| inactive | CN1CCCC1CNC(=O)c1ccc2c(c1)NC(=O)c1ccccc1S2 (configuration not stated) |
| inactive | CCCN1CCCCC1CNC(=O)c1ccc2c(c1)NC(=O)c1ccccc1S2 (configuration not stated) |
| inactive | CCN1CCC[C@@H]1CNC(=O)c1ccc2c(c1)NC(=O)c1cc(C)ccc1S2 |
| 15.1 µM | CCCN1CCC[C@@H]1CNC(=O)c1ccc2c(c1)NC(=O)c1ccccc1S2 |
| inactive | CCCCCCN1CCCC1CNC(=O)c1ccc2c(c1)NC(=O)c1ccccc1S2 (configuration not stated) |
| inactive | CCN1CCC(NC(=O)c2ccc3c(c2)NC(=O)c2ccccc2S3)C1 (configuration not stated) |
| > 80 µM (inactive) | CCN1CCCCC1CNC(=O)c1ccc2c(c1)NC(=O)c1ccccc1S2 (configuration not stated) |
| > 80 µM (inactive) | CCN1CCC[C@@H]1CNC(=O)c1ccc2c(c1)NC(=O)c1ccccc1N2 |
| inactive | CN1CCCCC1CNC(=O)c1ccc2c(c1)NC(=O)c1ccccc1S2 (configuration not stated) |
| > 80 µM (inactive) | CN1CCC(NC(=O)c2ccc3c(c2)NC(=O)c2ccccc2S3)C1 (configuration not stated) |
| inactive | O=C(NC[C@H]1CCCN1)c1ccc2c(c1)NC(=O)c1ccccc1S2 |
| 2.98 µM | CCN1CCC[C@@H]1CNC(=O)c1ccc2c(c1)NC(=O)c1ccc(F)cc1S2 |
